Consider 13 molecules from ChEMBL document CHEMBL1143339, “Design and synthesis of amidoxime derivatives for orally potent C-alkylamidine-based antimalarial agents” (Bioorg Med Chem Lett, 2009).

For experiment [1], the system named is Plasmodium vinckei petteri. The experiment is described as follows: Antimalarial activity against Plasmodium vinckei petteri 279BY infected Swiss mice (Mus musculus) at daily intraperitoneal dose for 4 days. Type of experiment: functional. As to conditions: ip, 96 h. In outline: (§1)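 Female Swiss mice infected iv with 10⁷ P. vinckei petteri 279BY parasites (about 0.5% parasitemia on day 1). Dosed ip or orally once daily on days 1–4 post-infection. Parasitemia read on day 5 and expressed as % of untreated control. Three mice per dose; mean ± SEM.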

The test system of another experiment is Plasmodium falciparum. The experiment is described as follows: Antimalarial activity after 48 hrs against chloroquine-sensitive Plasmodium falciparum Nigerian by [3H]hypoxanthine uptake. Type of experiment: functional, organism-based. In outline:
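IC50 against P. falciparum given as the mean of at least two independent experiments, each run in duplicate.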

Experiment [2] relates to Plasmodium vinckei petteri. The experiment is described as follows: Antimalarial activity against Plasmodium vinckei petteri 279BY infected Swiss mice (Mus musculus) at daily peroral dose for 4 days. Type of experiment: functional. As to conditions: po, 96 h. An outline of the steps:
as §1

Experiment [3] deals with Plasmodium vinckei petteri. As to the kind of experiment: Antimalarial activity against Plasmodium vinckei petteri 279BY infected Swiss mice (Mus musculus) at 180 mg/kg/day peroral dose over 4 days. As to conditions: route oral. Type of experiment: functional. An outline of the steps: as §1
Experiment [4] relates to Plasmodium vinckei petteri. The experiment is described as follows: Antimalarial activity against Plasmodium vinckei petteri 279BY infected Swiss mice (Mus musculus) at 120 mg/kg/day peroral dose over 4 days. Type of experiment: functional. As to conditions: route oral. In outline: as §1
The subject of experiment [5] is Plasmodium vinckei petteri. As to the kind of experiment: Antimalarial activity against Plasmodium vinckei petteri 279BY infected Swiss mice (Mus musculus) at 20 mg/kg/day intraperitoneal dose over 4 days. Type of experiment: functional. An outline of the steps: as §1

As to `N#Cc1nc(CCCCCCCCCCCCc2noc(C#N)n2)no1`, the ED50 (commonly the midpoint of the dose-response relation) in experiment [1] was greater than 20 mg/kg. The midpoint of inhibition with Plasmodium falciparum, the IC50, lay at 100 µM.

In the case of `N=C(CCCCCCCCCCCC/C(N)=N\OC(=O)Nc1ccccc1)NOC(=O)Nc1ccccc1`, the median effective dose (ED50) is greater than 20 mg/kg in experiment [1] and greater than 180 mg/kg in experiment [2].

In the case of `Cc1c(CCO)sc[n+]1CCCCCCCCCCCC[n+]1csc(CCO)c1C` [ALBITIAZOLIUM BROMIDE], 0.0022 µM corresponded to half-maximal inhibition with Plasmodium falciparum (IC50).

In experiment [1], `NC(=O)c1nc(CCCCCCCCCCCCc2noc(C(N)=O)n2)no1` registered a 50% effective dose (ED50) greater than 20 mg/kg. For the same molecule, half-maximal inhibition with Plasmodium falciparum (IC50) required 7 µM.

In the case of `CS(=O)(=O)O/N=C(/N)CCCCCCCCCCCCC(=N)NOS(C)(=O)=O`, the median effective dose (ED50) was found to be 7 mg/kg in experiment [1] and 40 mg/kg in experiment [2]. In the experiment with Plasmodium falciparum, the midpoint of inhibition, the IC50, lay at 0.0025 µM.

Turning to `CO/N=C(/N)CCCCCCCCCCCCC(=N)NOC`, the ED50 in experiment [1] is greater than 20 mg/kg; in experiment [2], 180 mg/kg. The molecule also had an Activity in experiment [3] of 50%. In addition, half-maximal inhibition with Plasmodium falciparum (IC50) was put at 6.8 µM.

As to `N=C(N)CCCCCCCCCCCCC(=N)N` [TETRADECANEBIS(IMIDAMIDE)], the values for the median effective dose (ED50) in experiment [1] and in experiment [2] were greater than 10 mg/kg and greater than 100 mg/kg, respectively.

For `N=C(CCCCCCCCCCCC/C(N)=N\OC(=O)c1ccccc1)NOC(=O)c1ccccc1`, the ED50 in experiment [1] is greater than 10 mg/kg; in experiment [2], greater than 90 mg/kg. For the same molecule, the IC50 (in general, the concentration that gives 50% inhibition) with Plasmodium falciparum came out at 1.1 µM.

`N/C(CCCCCCCCCCCC/C(N)=N/O)=N\O` displayed a median effective dose (ED50) in experiment [2] of 120 mg/kg. The same molecule registered an IC50 in the experiment on Plasmodium falciparum of 3.5 µM.

On to `CC(=O)O/N=C(/N)CCCCCCCCCCCCC(=N)NOC(C)=O`, for which the ED50 was greater than 10 mg/kg in experiment [1] and greater than 90 mg/kg in experiment [2]. In the experiment on Plasmodium falciparum, this molecule yielded an IC50 of 1.4 µM.

`CCNC(=O)O/N=C(/N)CCCCCCCCCCCCC(=N)NOC(=O)NCC` had an Activity in experiment [4] of 80%. For the same molecule, the ED50 in experiment [1] is greater than 20 mg/kg; in experiment [2], 90 mg/kg. The molecule also returned a half-maximal inhibitory concentration (IC50) in the experiment on Plasmodium falciparum of 0.18 µM.

`O=c1[nH]c(CCCCCCCCCCCCc2noc(=O)[nH]2)no1`: the ED50 in experiment [1] was greater than 20 mg/kg; in experiment [2], 100 mg/kg. Moreover, the concentration for half-maximal inhibition (IC50) in the experiment with Plasmodium falciparum came out at 9.2 µM.

Consider `O=c1[nH]c(CCCCCCCCCCCCc2nsc(=O)[nH]2)ns1`, for which the Activity in experiment [4] came out at 25%; in experiment [5] it was 50%. For the same molecule, the median effective dose (ED50) in experiment [1] was 20 mg/kg; in experiment [2], greater than 120 mg/kg. The molecule further yielded an IC50 in the experiment with Plasmodium falciparum of 0.0175 µM.
